From ChEMBL document CHEMBL4190397, “Design and Synthesis of Novel and Selective Glycine Transporter-1 (GlyT1) Inhibitors with Memory Enhancing Properties” (J Med Chem, 2018) come the findings set out here.

Each structure is given as a SMILES string. pIC50: −log10 of the molar value.

Data set [1] concerns the target Cytochrome P450 2C19 (Homo sapiens, UniProt P33261). Description: Inhibition of CYP2C19 in human liver microsomes using S-mephenytoin as substrate measured after 10 mins in presence of NADPH by LC-MS/MS analysis.
Data set [2] has as its target Cytochrome P450 2D6 (Homo sapiens, UniProt P10635). Kind of data set: Inhibition of CYP2D6 in human liver microsomes using dextromethorphan as substrate measured after 10 mins in presence of NADPH by LC-MS/MS analysis.
Data set [3] is described as follows: Intrinsic clearance in human liver microsomes at 1 uM assessed per mg protein at 37 degC up to 60 mins in presence of NADPH by HPLC-MS analysis. The settings on record: read-out: CLH. The class given is ADME, microsome.
The nature of data set [4]: Intrinsic clearance in rat liver microsomes at 1 uM assessed per mg protein at 37 degC up to 30 mins in presence of NADPH by HPLC-MS analysis. It counts as ADME, microsome. To be noted: read-out: CLH.
Data set [5] addresses T1, Sodium- and chloride-dependent glycine transporter 2 (Homo sapiens, UniProt Q9Y345).
T1 sequence (Q9Y345 whole entry): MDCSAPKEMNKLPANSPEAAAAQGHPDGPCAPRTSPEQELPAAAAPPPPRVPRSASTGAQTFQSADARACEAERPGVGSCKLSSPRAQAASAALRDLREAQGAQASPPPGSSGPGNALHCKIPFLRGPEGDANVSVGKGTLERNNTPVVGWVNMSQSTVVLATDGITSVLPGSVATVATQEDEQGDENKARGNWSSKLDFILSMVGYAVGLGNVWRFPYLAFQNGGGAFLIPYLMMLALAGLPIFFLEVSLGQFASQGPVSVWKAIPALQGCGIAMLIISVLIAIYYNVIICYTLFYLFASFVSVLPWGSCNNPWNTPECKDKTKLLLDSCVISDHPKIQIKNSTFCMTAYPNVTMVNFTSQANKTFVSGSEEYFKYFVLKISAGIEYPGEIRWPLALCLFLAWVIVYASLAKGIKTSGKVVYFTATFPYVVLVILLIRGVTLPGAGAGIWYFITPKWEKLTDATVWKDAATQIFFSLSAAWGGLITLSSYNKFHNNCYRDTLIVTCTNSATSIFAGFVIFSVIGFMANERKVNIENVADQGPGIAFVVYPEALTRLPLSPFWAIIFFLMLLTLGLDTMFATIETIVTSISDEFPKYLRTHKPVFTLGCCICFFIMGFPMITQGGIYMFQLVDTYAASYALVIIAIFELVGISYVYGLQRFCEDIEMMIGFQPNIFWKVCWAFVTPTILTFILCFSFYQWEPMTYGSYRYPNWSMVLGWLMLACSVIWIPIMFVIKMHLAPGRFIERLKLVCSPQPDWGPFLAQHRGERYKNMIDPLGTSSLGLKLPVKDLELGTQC
Description: Inhibition of recombinant human GlyT2 expressed in HEK293 cells assessed as reduction in [14C]glycine uptake after 2 hrs by microbeta scintillation counting method. It counts as cell-based.

Data set [6] in a line: Apparent permeability from basolateral to apical side in MDCK-MDR1 cells monolayer at 5 uM after 60 mins by LC-MS/MS analysis. The settings on record: dog.
For data set [7], the target named is T2, Cytochrome P450 1A2 (Homo sapiens, UniProt P05177).
T2 sequence (P05177 whole entry): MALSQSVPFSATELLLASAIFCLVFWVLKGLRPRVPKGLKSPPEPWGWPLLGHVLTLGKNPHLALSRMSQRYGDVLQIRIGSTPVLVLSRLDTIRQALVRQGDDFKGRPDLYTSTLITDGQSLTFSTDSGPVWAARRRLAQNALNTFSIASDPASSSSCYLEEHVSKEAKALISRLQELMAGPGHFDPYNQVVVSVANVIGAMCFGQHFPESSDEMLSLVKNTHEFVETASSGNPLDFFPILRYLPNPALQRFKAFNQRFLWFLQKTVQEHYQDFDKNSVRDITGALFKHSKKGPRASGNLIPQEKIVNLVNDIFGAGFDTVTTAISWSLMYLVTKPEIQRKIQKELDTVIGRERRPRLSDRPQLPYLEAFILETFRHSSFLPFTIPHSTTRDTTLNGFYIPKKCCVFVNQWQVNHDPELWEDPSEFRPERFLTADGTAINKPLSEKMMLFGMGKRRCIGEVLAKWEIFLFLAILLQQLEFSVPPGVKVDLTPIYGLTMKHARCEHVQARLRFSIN
Kind of data set: Inhibition of CYP1A2 in human liver microsomes using phenacetin as substrate measured after 10 mins in presence of NADPH by LC-MS/MS analysis.

Data set [8] has as its target T3, Sodium- and chloride-dependent glycine transporter 1 (Rattus norvegicus, UniProt P28572).
T3 sequence (P28572 whole entry): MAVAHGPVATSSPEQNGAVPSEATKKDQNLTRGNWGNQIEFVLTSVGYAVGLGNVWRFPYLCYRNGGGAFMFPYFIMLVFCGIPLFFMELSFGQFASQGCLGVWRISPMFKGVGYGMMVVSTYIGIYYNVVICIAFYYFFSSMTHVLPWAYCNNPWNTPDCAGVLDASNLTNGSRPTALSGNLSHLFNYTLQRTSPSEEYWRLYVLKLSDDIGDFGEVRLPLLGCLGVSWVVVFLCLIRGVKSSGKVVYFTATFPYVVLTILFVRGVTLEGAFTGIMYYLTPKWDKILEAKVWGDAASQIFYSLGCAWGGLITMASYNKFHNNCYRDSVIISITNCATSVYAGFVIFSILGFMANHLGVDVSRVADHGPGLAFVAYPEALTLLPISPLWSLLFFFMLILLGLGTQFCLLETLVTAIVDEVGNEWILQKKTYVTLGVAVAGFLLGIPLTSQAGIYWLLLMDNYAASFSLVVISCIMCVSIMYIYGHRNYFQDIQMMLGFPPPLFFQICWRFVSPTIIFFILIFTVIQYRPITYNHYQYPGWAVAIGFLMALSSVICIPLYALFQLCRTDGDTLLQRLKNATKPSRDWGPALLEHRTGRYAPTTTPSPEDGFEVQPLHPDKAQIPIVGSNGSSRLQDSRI
Kind of data set: Inhibition of GlyT1 in primary rat cortical neurons assessed as reduction in [14C]glycine uptake after 2 hrs by microbeta scintillation counting method.

Data set [9] has as its target Voltage-gated inwardly rectifying potassium channel KCNH2 (Homo sapiens, UniProt Q12809). Description: Inhibition of human ERG expressed in CHO cells at 10 nM to 10 uM at holding potential of -80 mV measured after 5 mins by QPatch automated patch clamp electrophysiology method.
For data set [10], the target named is Cytochrome P450 2C9 (Homo sapiens, UniProt P11712). Kind of data set: Inhibition of CYP2C9 in human liver microsomes using diclofenac as substrate measured after 10 mins in presence of NADPH by LC-MS/MS analysis.
Data set [11] in a line: Apparent permeability from apical to basolateral side in MDCK-MDR1 cells monolayer at 5 uM after 60 mins by LC-MS/MS analysis. The settings on record: dog.
A short description of data set [12]: Efflux ratio of apparent permeability from basolateral to apical over apical to basolateral side in MDCK-MDR1 cells at 5 uM after 60 mins by LC-MS/MS analysis. To be noted: dog.
The target of data set [13] is T4, Sodium- and chloride-dependent glycine transporter 1 (Homo sapiens, UniProt P48067).
T4 sequence (P48067 whole entry): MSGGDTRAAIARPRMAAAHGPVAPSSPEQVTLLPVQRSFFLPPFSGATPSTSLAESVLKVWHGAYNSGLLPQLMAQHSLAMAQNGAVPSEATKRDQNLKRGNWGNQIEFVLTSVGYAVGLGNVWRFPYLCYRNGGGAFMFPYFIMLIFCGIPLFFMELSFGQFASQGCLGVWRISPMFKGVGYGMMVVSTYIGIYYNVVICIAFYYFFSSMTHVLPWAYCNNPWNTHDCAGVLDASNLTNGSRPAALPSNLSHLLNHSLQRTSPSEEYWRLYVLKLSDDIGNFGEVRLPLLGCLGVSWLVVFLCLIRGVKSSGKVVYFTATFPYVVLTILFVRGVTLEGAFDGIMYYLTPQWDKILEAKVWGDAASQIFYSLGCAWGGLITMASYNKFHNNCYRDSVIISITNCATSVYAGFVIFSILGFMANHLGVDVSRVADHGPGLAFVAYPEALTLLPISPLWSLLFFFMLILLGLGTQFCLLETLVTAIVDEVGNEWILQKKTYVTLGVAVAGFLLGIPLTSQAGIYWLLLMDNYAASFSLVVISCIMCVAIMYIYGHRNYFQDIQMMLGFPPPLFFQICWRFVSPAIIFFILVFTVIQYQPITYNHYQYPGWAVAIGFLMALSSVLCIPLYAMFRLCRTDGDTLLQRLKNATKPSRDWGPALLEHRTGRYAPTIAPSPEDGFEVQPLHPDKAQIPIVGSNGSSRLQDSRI
Kind of data set: Inhibition of recombinant human GlyT1c expressed in HEK293 cells assessed as reduction in [14C]glycine uptake after 2 hrs by microbeta scintillation counting method. The class given is cell-based.

Data set [14] concerns the target Cytochrome P450 3A4 (Homo sapiens, UniProt P08684). Description: Inhibition of CYP3A4 in human liver microsomes using midazolam as substrate measured after 7 mins in presence of NADPH by LC-MS/MS analysis.
Data set [15] is described as follows: Permeability of the compound at pH 7.4 at 100 uM after 60 mins by PAMPA-BBB assay.
The test system of data set [16] is Rattus norvegicus. Description: In vivo inhibition of GlyT1 in Sprague-Dawley rat assessed as increase in CSF glycine levels at 10 mg/kg, po administered as single dose measured after 90 mins by LC-MS/MS analysis relative to control. The class given is functional. Further details: scale not given: the % may be the effect or the level left. The procedure, abridged: (§1)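 Male Sprague-Dawley rats (300−400 g, n = 5), fed ad libitum, dosed orally at 10 mg/kg (10 mL/kg) in NMP/PEG400/water (10:50:40), with a vehicle group (n = 5) in each study. CSF (~100 µL) taken under anaesthesia at 90 min. Glycine derivatised with Marfey's reagent, 13C2-15N-glycine internal standard, LC-MS/MS in negative ion mode. Expressed as % of vehicle; 1-way ANOVA.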

Data set [17] concerns Rattus norvegicus. Description: In vivo inhibition of GlyT1 in Sprague-Dawley rat assessed as CSF glycine levels at 10 mg/kg, po administered as single dose measured after 90 mins by LC-MS/MS analysis relative to control. It counts as functional. In short, it runs like this: as §1

Chain of Cytochrome P450 2D6 (P10635 whole entry): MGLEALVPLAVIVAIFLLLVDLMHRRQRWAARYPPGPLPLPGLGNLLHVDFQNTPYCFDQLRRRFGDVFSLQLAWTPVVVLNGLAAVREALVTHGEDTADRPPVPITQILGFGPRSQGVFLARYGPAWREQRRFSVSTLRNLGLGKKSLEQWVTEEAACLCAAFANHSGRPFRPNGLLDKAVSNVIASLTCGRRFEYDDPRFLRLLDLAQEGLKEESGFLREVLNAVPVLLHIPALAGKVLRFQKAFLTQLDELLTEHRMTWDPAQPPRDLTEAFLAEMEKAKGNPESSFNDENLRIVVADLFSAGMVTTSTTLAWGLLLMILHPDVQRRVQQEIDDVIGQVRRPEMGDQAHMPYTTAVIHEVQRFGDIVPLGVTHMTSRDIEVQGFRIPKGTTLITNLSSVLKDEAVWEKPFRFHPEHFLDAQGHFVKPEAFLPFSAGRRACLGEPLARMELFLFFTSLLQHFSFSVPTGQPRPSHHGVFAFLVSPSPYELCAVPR
Chain of Voltage-gated inwardly rectifying potassium channel KCNH2 (Q12809 whole entry): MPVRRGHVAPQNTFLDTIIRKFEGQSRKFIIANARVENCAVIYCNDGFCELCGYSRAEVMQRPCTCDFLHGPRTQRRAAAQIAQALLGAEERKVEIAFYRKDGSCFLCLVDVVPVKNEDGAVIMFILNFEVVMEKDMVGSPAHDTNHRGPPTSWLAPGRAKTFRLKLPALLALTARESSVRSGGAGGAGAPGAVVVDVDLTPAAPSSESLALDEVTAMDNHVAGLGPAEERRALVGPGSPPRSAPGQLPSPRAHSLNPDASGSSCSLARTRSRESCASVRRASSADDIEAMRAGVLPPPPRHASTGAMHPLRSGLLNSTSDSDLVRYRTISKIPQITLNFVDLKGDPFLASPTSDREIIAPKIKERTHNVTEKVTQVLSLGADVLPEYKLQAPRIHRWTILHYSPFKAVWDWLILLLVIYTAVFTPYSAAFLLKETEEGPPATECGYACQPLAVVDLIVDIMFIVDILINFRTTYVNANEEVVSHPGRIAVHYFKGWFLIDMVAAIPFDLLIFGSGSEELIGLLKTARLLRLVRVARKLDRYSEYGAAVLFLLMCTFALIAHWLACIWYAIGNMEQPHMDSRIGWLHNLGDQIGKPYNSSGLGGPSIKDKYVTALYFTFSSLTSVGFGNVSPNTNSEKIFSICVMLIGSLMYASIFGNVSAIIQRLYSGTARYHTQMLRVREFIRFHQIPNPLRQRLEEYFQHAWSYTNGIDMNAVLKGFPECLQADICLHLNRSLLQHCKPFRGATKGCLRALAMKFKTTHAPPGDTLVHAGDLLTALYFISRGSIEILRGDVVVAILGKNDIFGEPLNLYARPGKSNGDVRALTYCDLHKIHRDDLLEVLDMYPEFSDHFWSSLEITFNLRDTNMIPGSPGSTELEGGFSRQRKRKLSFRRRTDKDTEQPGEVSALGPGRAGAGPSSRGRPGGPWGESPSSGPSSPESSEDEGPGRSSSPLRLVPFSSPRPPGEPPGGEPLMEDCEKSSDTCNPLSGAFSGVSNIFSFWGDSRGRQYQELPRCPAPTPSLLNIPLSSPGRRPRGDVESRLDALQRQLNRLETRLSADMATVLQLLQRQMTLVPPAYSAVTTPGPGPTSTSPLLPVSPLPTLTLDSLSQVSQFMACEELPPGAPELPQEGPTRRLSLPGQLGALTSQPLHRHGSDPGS
Chain of Cytochrome P450 2C19 (P33261 whole entry): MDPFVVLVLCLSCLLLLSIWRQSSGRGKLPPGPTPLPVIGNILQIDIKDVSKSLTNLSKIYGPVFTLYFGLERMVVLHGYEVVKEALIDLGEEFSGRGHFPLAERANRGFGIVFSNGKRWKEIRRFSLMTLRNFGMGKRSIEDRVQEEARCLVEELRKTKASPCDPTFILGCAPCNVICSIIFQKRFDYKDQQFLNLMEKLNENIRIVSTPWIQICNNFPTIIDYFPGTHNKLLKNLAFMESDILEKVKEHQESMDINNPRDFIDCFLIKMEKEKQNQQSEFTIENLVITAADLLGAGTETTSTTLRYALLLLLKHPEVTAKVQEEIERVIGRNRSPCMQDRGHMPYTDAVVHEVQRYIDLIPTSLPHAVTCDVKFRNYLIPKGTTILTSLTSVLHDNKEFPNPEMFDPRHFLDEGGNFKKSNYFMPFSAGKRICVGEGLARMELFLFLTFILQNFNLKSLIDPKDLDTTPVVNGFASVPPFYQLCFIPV
Chain of Cytochrome P450 2C9 (P11712 whole entry): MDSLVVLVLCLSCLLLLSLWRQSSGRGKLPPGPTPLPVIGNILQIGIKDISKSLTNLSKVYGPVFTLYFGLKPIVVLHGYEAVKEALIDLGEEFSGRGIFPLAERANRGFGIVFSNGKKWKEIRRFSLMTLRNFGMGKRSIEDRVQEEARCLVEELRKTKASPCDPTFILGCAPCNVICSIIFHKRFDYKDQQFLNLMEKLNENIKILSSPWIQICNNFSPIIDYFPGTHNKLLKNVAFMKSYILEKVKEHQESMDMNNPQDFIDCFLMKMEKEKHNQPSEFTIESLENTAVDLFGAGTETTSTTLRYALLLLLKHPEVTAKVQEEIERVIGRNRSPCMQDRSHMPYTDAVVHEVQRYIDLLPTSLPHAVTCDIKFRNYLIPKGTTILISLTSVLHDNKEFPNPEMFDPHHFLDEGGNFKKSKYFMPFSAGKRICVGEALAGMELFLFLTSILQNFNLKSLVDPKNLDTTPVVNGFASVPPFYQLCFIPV
Chain of Cytochrome P450 3A4 (P08684 whole entry): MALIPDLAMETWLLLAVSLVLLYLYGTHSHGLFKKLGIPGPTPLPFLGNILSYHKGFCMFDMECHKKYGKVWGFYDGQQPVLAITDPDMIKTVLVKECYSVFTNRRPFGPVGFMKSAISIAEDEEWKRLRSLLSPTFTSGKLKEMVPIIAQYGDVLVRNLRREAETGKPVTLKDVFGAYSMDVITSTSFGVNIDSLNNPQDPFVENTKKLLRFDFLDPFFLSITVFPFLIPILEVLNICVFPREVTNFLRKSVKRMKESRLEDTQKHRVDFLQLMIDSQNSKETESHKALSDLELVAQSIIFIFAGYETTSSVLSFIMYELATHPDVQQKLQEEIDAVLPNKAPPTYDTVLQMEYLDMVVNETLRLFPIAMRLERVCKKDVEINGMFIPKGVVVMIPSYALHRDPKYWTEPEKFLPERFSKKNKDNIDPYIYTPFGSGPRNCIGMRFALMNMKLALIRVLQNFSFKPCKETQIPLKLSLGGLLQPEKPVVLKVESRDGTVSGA

`CCS(=O)(=O)c1ccc(O[C@@H](C)C(F)(F)F)c(C(=O)N2Cc3cn(-c4cncc(F)c4)nc3C2)c1`: the pIC50 in data set [1] is less than 5.00; in [2], less than 5.00; in data set [5] it was less than 5.00; in data set [7], less than 5.00; in [8], 8.10; in data set [9], less than 5.00. For the same compound, the figures for the pIC50 in [10], in [13] and in data set [14] were less than 5.00, 7.57 and less than 5.00, respectively. Moreover, the microsomal CLint at 1 µM in [3] was found to be 1.3 µL/min/mg; in data set [4], 5.4 µL/min/mg. Moreover, in data set [6], the Papp B→A at 1 h, 5 µM turned out to be 99 ×10⁻⁶ cm/s. The Papp A→B at 1 h, 5 µM in data set [11] was 5.8 ×10⁻⁶ cm/s. In addition, the efflux ratio at 1 h, 5 µM in data set [12] came out at 17.2.

In data set [15], `Cc1cc(-n2cc3c(n2)CN(C(=O)c2cc(C#N)ccc2OCC2CC2)C3)ccn1` displayed a Papp at 1 h, 100 µM greater than 10 ×10⁻⁶ cm/s. Further, the microsomal CLint at 1 µM in data set [3] came out at 22.2 µL/min/mg; in [4], 7 µL/min/mg. In data set [6], the apparent permeability from basolateral to apical (Papp B→A) at 1 h, 5 µM came out at 51.6 ×10⁻⁶ cm/s. For the same compound, the negative-log IC50 (pIC50) in data set [8] was 6.16; in [13], 6.36. The Papp A→B at 1 h, 5 µM in [11] was 41 ×10⁻⁶ cm/s.

For `CCS(=O)(=O)c1ccc(O[C@@H](C)C(F)(F)F)c(C(=O)N2Cc3cn(-c4ccccc4F)nc3C2)c1`, the negative logarithm of the IC50 (pIC50) in [1] is less than 5.00; in data set [2] it was less than 5.00; in data set [5] it was less than 5.00; in data set [7], less than 5.00; in [8] it was 8.05; in data set [9], less than 5.00. Besides, the negative logarithm of the IC50 (pIC50) in data set [10] was less than 5.00; in data set [13], 7.54; in data set [14], less than 5.00. Besides, the microsomal CLint at 1 µM in data set [3] amounted to 0.9 µL/min/mg. In addition, the Papp B→A at 1 h, 5 µM in [6] came to 51.9 ×10⁻⁶ cm/s. For the same compound, the Papp A→B at 1 h, 5 µM in [11] was 18 ×10⁻⁶ cm/s. Moreover, the efflux ratio at 1 h, 5 µM in data set [12] worked out at 2.9.

For the compound `CC(C)S(=O)(=O)c1ccc(O[C@@H](C)C(F)(F)F)c(C(=O)N2Cc3cn(-c4ccccc4)nc3C2)c1`, the negative logarithm of the IC50 (pIC50) in data set [1] was less than 5.00; in data set [2], less than 5.00; in [5] it was less than 5.00; in data set [7], less than 5.00; in data set [8], 7.10; in [9], less than 5.00. The pIC50 in data set [10] is less than 5.00; in data set [13], 6.39; in data set [14], less than 5.00. The microsomal CLint at 1 µM in [3] was 10 µL/min/mg; in data set [4], 1.8 µL/min/mg. Moreover, in data set [6], the basolateral-to-apical permeability (Papp B→A) at 1 h, 5 µM worked out at 123 ×10⁻⁶ cm/s. Moreover, the Papp A→B at 1 h, 5 µM in data set [11] is 56.6 ×10⁻⁶ cm/s. Besides, the efflux ratio at 1 h, 5 µM in [12] turned out to be 2.2.

Consider `C[C@H](Oc1ccc(C#N)cc1C(=O)N1Cc2cn(-c3cncc(F)c3)nc2C1)C(F)(F)F`, for which the Activity in data set [16] was found to be 109%; in data set [17], 7.2 µM. The pIC50 is less than 5.00 in data set [5], 7.09 in data set [8] and 7.16 in data set [13].

With `C[C@H](Oc1ccc(S(C)(=O)=O)cc1C(=O)N1Cc2cn(-c3ccccc3F)nc2C1)C(F)(F)F`, the Activity turned out to be 169% in [16] and 9.5 µM in data set [17].
